Measured values taken from ChEMBL document CHEMBL1121657, “Effects of 1-arylpyrroles and naphthoflavones upon cytochrome P-450 dependent monooxygenase activities” (J Med Chem, 1981).

Experiments:
[1] = species: Rattus norvegicus; test: Compound was evaluated for alpha -rate constant, in liver microsomes from beta-naphthoflavone-exposed rats; conditions: Microsome
How it was run: (§1)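 Rats (male Sprague-Dawley, 75-125 g) dosed ip with 3MC or βNF, 50 mg/kg in corn oil, on 3 successive days; liver microsomes isolated day 4. 7-Ethoxycoumarin deethylation (2.5-300 μM substrate) measured with inhibitor present; KM and Vmax by Eisenthal–Cornish-Bowden direct linear method. Ki from x-intercept of least-squares KM/Vmax vs [I]; αKi from x-intercept of 1/Vmax vs [I].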

[2] = species: Rattus norvegicus; test: Compound was evaluated for alpha -rate constant, in liver microsomes from 3-methylcholanthrene-exposed rats; conditions: Microsome; how it was run: as §1
[3] = species: Rattus norvegicus; test: Michaelis-Menten constant for 7-ethoxycoumarin deethylation in rat liver microsomes exposed to 3-methylcholanthrene at a concentration of 50 uM; conditions: Microsome
How it was run: (§2)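 Liver microsomes from male Sprague-Dawley rats given 3MC or βNF ip (50 mg/kg/day, corn oil, 3 days), harvested day 4. NADPH-regenerating system in 0.1 M Tris-HCl pH 7.4. Substrate 2.5-300 μM final. Inhibitor added from methanol stock. Reaction started with 0.375-0.56 mg microsomal protein, run 4 min at 37 °C, stopped with TCA. 7-Hydroxycoumarin fluorescence read at pH 10.3. At least four assays per substrate concentration. KM and Vmax by direct linear method, with distribution-free 95% confidence limits.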

[4] = species: Rattus norvegicus; test: Michaelis-Menten constant for 7-ethoxycoumarin deethylation in rat liver microsomes exposed to beta-naphthoflavone at 50 uM; conditions: Microsome
How it was run: (§3)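 Liver microsomes from young male Sprague-Dawley rats (75-125 g) given the inducer ip in corn oil at 50 mg/kg on 3 successive days, microsomes isolated on day 4. 7-Ethoxycoumarin (2.5 to 300 μM final) in 0.1 M Tris-HCl pH 7.4 with NADPH-regenerating system. Reaction started with microsomal protein (0.375-0.56 mg), run 4 min at 37 °C, stopped with TCA. 7-Hydroxycoumarin read fluorometrically at pH 10.3. Inhibitor added from methanol stock, ≥4 assays per condition. KM/Vmax obtained by the Eisenthal–Cornish-Bowden direct linear method with 95% distribution-free confidence limits.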

[5] = Compound was evaluated for inhibition constant, in liver microsomes from 3-methylcholanthrene-exposed rats; parameters: species or system Rattus norvegicus, Microsome
[6] = species: Rattus norvegicus; test: Michaelis-Menten constant for 7-ethoxycoumarin deethylation in rat liver microsomes exposed to 3-methylcholanthrene at a concentration of 25 uM; conditions: Microsome; how it was run: as §2
[7] = species: Rattus norvegicus; test: Michaelis-Menten constant for 7-ethoxycoumarin deethylation in rat liver microsomes exposed to 3-methylcholanthrene at a concentration of 10 nM; conditions: Microsome
[8] = species: Rattus norvegicus; test: Maximum rate constant for 7-ethoxycoumarin deethylation in rat liver microsomes exposed to beta-naphthoflavone at 5 uM; conditions: Microsome; how it was run: as §2
[9] = Compound was evaluated for inhibition constant, in liver microsomes from beta-naphthoflavone-exposed rats; parameters: species or system Rattus norvegicus, Microsome
[10] = species: Rattus norvegicus; test: Vmax determined by 7-ethoxycoumarin deethylation in the presence by liver microsomes from rats exposed to 3-methylcholanthrene at concentration of 10 nM; conditions: Microsome
[11] = species: Rattus norvegicus; test: Maximum rate constant for 7-ethoxycoumarin deethylation in rat liver microsomes exposed to beta-naphthoflavone at concentration of 27.5 uM; conditions: Microsome; how it was run: as §2
[12] = species: Rattus norvegicus; test: Michaelis-Menten constant for 7-ethoxycoumarin deethylation in rat liver microsomes exposed to beta-naphthoflavone at 5 uM; conditions: Microsome; how it was run: as §2
[13] = species: Rattus norvegicus; test: Maximum rate constant for 7-ethoxycoumarin deethylation in rat liver microsomes exposed to beta-naphthoflavone at 50 uM; conditions: Microsome; how it was run: as §2
[14] = species: Rattus norvegicus; test: Maximum rate constant for 7-ethoxycoumarin deethylation in rat liver microsomes exposed to 3-methylcholanthrene at concentration of 50 nM; conditions: Microsome
[15] = species: Rattus norvegicus; test: Maximum rate constant for 7-ethoxycoumarin deethylation in rat liver microsomes exposed to 3-methylcholanthrene at concentration of 25 nM; conditions: Microsome
[16] = species: Rattus norvegicus; test: Michaelis-Menten constant for 7-ethoxycoumarin deethylation in rat liver microsomes exposed to beta-naphthoflavone at 27.5 uM; conditions: Microsome; how it was run: as §2
[17] = species: Rattus norvegicus; test: Michaelis-Menten constant for 7-ethoxycoumarin deethylation in rat liver microsomes exposed to beta-naphthoflavone at 1000 nM; conditions: Microsome
[18] = species: Rattus norvegicus; test: Maximum rate constant for 7-ethoxycoumarin deethylation in rat liver microsomes exposed to beta-naphthoflavone at 1500 uM; conditions: Microsome; how it was run: as §2
[19] = species: Rattus norvegicus; test: Michaelis-Menten constant for 7-ethoxycoumarin deethylation in rat liver microsomes exposed to 3-methylcholanthrene at concentration of 50 nM; conditions: Microsome
[20] = species: Rattus norvegicus; test: Maximum rate constant for 7-ethoxycoumarin deethylation in rat liver microsomes exposed to 3-methylcholanthrene at concentration of 75 nM; conditions: Microsome
[21] = species: Rattus norvegicus; test: Michaelis-Menten constant for 7-ethoxycoumarin deethylation in rat liver microsomes exposed to 3-methylcholanthrene at concentration of 25 nM; conditions: Microsome
[22] = species: Rattus norvegicus; test: Michaelis-Menten constant for 7-ethoxycoumarin deethylation in rat liver microsomes exposed to beta-naphthoflavone at 500 uM; conditions: Microsome; how it was run: as §3
[23] = species: Rattus norvegicus; test: Michaelis-Menten constant for 7-ethoxycoumarin deethylation in rat liver microsomes exposed to 3-methylcholanthrene at concentration of 75 nM; conditions: Microsome
[24] = species: Rattus norvegicus; test: Maximum rate constant for 7-ethoxycoumarin deethylation in rat liver microsomes exposed to beta-naphthoflavone at 500 uM; conditions: Microsome; how it was run: as §2
[25] = species: Rattus norvegicus; test: Michaelis-Menten constant for 7-ethoxycoumarin deethylation in rat liver microsomes exposed to beta-naphthoflavone at 1500 nM; conditions: Microsome
[26] = species: Rattus norvegicus; test: Maximum rate constant for 7-ethoxycoumarin deethylation in rat liver microsomes exposed to beta-naphthoflavone at 1000 nM; conditions: Microsome
[27] = species: Rattus norvegicus; test: Maximum rate constant for 7-ethoxycoumarin deethylation in rat liver microsomes exposed to beta-naphthoflavone at concentration of 1000 uM; conditions: Microsome; how it was run: as §2
[28] = species: Rattus norvegicus; test: Maximum rate constant for 7-ethoxycoumarin deethylation in rat liver microsomes exposed to beta-naphthoflavone at concentration of 1500 uM; conditions: Microsome; how it was run: as §2
[29] = species: Rattus norvegicus; test: Maximum rate constant for 7-ethoxycoumarin deethylation in rat liver microsomes exposed to 3-methylcholanthrene at concentration of 200 uM; conditions: Microsome, 225 nM, in the assay text read “225 nM” for “200 uM”; how it was run: as §2
[30] = species: Rattus norvegicus; test: Michaelis-Menten constant for 7-ethoxycoumarin deethylation in rat liver microsomes exposed to 3-methylcholanthrene at concentration of 100 uM; conditions: Microsome; how it was run: as §2
[31] = species: Rattus norvegicus; test: Maximum rate constant for 7-ethoxycoumarin deethylation in rat liver microsomes exposed to beta-naphthoflavone at concentration of 500 uM; conditions: Microsome; how it was run: as §2
[32] = species: Rattus norvegicus; test: Michaelis-Menten constant for 7-ethoxycoumarin deethylation in rat liver microsomes exposed to exposed to 3-methylcholanthrene at concentration; conditions: Microsome
[33] = species: Rattus norvegicus; test: Maximum rate constant for 7-ethoxycoumarin deethylation in rat liver microsomes exposed to 3-methylcholanthrene at concentration of 100 nM; conditions: Microsome
[34] = species: Rattus norvegicus; test: Compound was evaluated for alpha -rate constant, in liver microsomes from beta-naphthoflavone-exposed rats; competitive inhibition; conditions: Microsome; how it was run: as §1

SMILES | Alpha Ki [1] [µM] | Alpha Ki [2] [µM] | Ki [5] [µM] | Ki [9] [µM] | Vmax (pM min-1 mg-1) [14] | Vmax (pM min-1 mg-1) [15] | Km [17] [µM] | Km [19] [µM] | Km [22] [µM] | Km [25] [µM] | further results
c1ccc(-c2c[nH]cn2)cc1 | 75 | 64 |  |  |  |  |  |  |  |  | 
O=c1cc(-c2ccccc2)oc2c1ccc1ccccc12 [ALPHA-NAPHTHOFLAVONE] | 0.048 | 0.033 | 0.017 | 0.024 | 69 | 108 |  |  |  |  | Km [3]: 23.4 µM; Km [4]: 25.7 µM; Km [6]: 17.3 µM; Km [7]: 19.6 µM; Vmax (pM min-1 mg-1) [8]: 1220; Vmax (pM min-1 mg-1) [10]: 137; Vmax (pM min-1 mg-1) [11]: 904; Km [12]: 18.5 µM; Vmax (pM min-1 mg-1) [13]: 665; Km [16]: 17 µM
O=c1cc(-c2ccccc2)oc2ccc3ccccc3c12 [BETA-NAPHTHOFLAVONE] | 4 | 0.28 | 0.026 | 0.13 | 143 | 159 | 60 | 26.6 | 33.9 | 93.2 | Vmax (pM min-1 mg-1) [18]: 1000; Vmax (pM min-1 mg-1) [20]: 134; Km [21]: 19.2 µM; Km [23]: 39.7 µM; Vmax (pM min-1 mg-1) [24]: 1200; Vmax (pM min-1 mg-1) [26]: 1100
O=c1cc(-c2ccccc2)oc2ccccc12 [FLAVONE] |  | 0.57 | 0.033 | 0.19 | 153 |  | 115 | 22.3 | 50.3 | 136 | Vmax (pM min-1 mg-1) [27]: 1370; Vmax (pM min-1 mg-1) [28]: 1330; Vmax (pM min-1 mg-1) [29]: 120; Km [30]: 35.8 µM; Vmax (pM min-1 mg-1) [31]: 1340; Km [32]: 62.6 µM; Vmax (pM min-1 mg-1) [33]: 149; Alpha Ki [34]: Competitive inhibition
